Data taken from ChEMBL document CHEMBL4428066, “Small Molecule Reversible Inhibitors of Bruton's Tyrosine Kinase (BTK): Structure-Activity Relationships Leading to the Identification of 7-(2-Hydroxypropan-2-yl)-4-[2-methyl-3-(4-oxo-3,4-dihydroquinazolin-3-yl)phenyl]-9H-carbazole-1-carboxamide (BMS-935177)” (J Med Chem, 2016).
Activity calls are given as the source filed them. No cut-off for these calls is given here.

What was measured:
[1] = AUC (0 to 24 hrs) in Balb/C mouse at 10 mg/kg, po; assay type: ADME, organism-based; set-up: time < 24 hr, dose 10 mg/kg, route oral; details: in vivo
Summary of the method: (§1)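 Male Balb/C mice dosed orally once at 10 mg/kg in PEG300/TPGS/ethanol (90/5/5 v/v/v).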

[2] = molecular target: T1, Tyrosine-protein kinase BTK (Homo sapiens, UniProt Q06187); experiment: Inhibition of His-tagged full length human recombinant BTK expressed in baculovirus using fluoresceinated peptide substrate after 60 mins by fluorescent electrophoretic separation
T1 sequence (Q06187 whole entry): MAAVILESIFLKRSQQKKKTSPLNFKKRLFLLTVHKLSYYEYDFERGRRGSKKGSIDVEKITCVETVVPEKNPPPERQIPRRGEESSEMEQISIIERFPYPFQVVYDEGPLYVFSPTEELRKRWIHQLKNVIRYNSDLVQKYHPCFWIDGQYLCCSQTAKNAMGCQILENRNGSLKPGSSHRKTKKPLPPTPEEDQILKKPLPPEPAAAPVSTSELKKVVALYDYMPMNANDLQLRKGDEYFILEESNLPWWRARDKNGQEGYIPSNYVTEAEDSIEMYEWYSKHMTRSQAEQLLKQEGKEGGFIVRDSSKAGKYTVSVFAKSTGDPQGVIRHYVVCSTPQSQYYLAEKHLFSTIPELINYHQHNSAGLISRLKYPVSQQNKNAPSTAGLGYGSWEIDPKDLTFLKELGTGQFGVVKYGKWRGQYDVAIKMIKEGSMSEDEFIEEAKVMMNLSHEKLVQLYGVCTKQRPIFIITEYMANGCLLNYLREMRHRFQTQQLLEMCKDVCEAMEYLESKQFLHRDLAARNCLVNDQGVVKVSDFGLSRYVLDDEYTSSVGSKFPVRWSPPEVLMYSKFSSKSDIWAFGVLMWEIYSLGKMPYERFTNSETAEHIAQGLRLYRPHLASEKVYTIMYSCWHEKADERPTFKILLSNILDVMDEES

Homo sapiens = species on record: Homo sapiens; experiment: Selectivity ratio of IC50 for GST-tagged human recombinant LCK using FITC-AHAEGIYLFKKK-NH2 as substrate to IC50 for His-tagged full length human recombinant BTK expressed in baculovirus
Summary of the method: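 Fold selectivity is the LCK enzyme IC50 divided by the BTK enzyme IC50. The footnotes give each IC50 as the mean of three (or at least three) determinations, with some as single determinations.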

[3] = Cmax in Balb/C mouse at 10 mg/kg, po; assay type: ADME, organism-based; set-up: dose 10 mg/kg, route oral; details: in vivo; summary of the method: as §1
[4] = molecular target: T1, Tyrosine-protein kinase BTK; experiment: Inhibition of BTK in human RamosB cells assessed as suppression of BCR/anti-IgM stimulated calcium flux pre-incubated for 1 hr followed by BCR/anti-IgM stimulation; assay type: cell-based
Mus musculus = experiment: Decrease in anti-KLH IgM titers in chronic Balb/C mouse KLH antibody response model at 30 mg/kg, po administered through oral gavage after 14 days by ELISA; assay type: functional, organism-based; details: in the assay text read “IgG” for “IgM”
Summary of the method: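 Chronic KLH challenge model in mice with compound given by mouth. Anti-KLH IgM appears in the first week after challenge. Switching to IgG anti-KLH is evident by day 14.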

[5] = Stability in mouse liver microsomes; assay type: ADME, Microsome
[6] = Permeability of the compound at pH 7 by PAMPA; assay type: ADME; details: for Papp: read-out: permeability
[7] = Drug metabolism in human liver microsomes assessed as aniline metabolite formation; assay type: ADME, Microsome
Summary of the method: (§2)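 Compounds were incubated with human or rat liver microsomes. Metabolites were profiled for hydrolysis to the aniline and, where applicable, for N-dealkylation giving the bis-aniline.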

[8] = Drug metabolism in rat liver microsomes assessed as aniline metabolite formation; assay type: ADME, Microsome; summary of the method: as §2
[9] = Drug metabolism in human liver microsomes assessed as bis-aniline metabolite formation; assay type: ADME, Microsome; summary of the method: as §2
[10] = Toxicity in mouse administered orally as multiple day dosing schedule; details: in vivo, po
[11] = Drug metabolism in rat liver microsomes assessed as bis-aniline metabolite formation; assay type: ADME, Microsome; summary of the method: as §2

Row | SMILES | AUC(0-t) at 24 h [1] | IC50 [2] | Ratio IC50 (Homo sapiens) | Cmax [3] | IC50 [4] | Stability [5] | permeability [6] | Drug metabolism [7] | Drug metabolism [8] | Drug metabolism [9] | Drug metabolism [11] | Papp [6] | Activity (Mus musculus) | Activity [10]
1 | Cc1c(-c2ccc(C(N)=O)c3[nH]c4cc(C(C)(C)O)ccc4c23)cccc1-n1ccc2ccccc2c1=O | – | 5 nM | 44 | – | 144 nM | – | – | – | – | – | – | – | – | –
2 | Cc1c(-c2ccc(C(N)=O)c3[nH]c4cc(C(C)(C)O)ccc4c23)cccc1-n1cnc2cccc(F)c2c1=O | 58 µM·h | 5 nM | 61 | 6.74 µM | 18 nM | – | – | – | – | – | – | – | – | –
3 | Cc1c(NC(=O)c2ccc(F)cc2)cccc1-c1ccc(C(N)=O)c2[nH]c3cc(NC(C)C)ccc3c12 | 36 µM·h | 11 nM | 61 | 7.96 µM | – | – | Impermeable | Metabolite_Detected | Metabolite_Detected | Metabolite_Detected | Metabolite_Detected | – | – | Toxic
4 | Cc1c(-c2ccc(C(N)=O)c3[nH]c4cc(C(C)(C)O)ccc4c23)cccc1N1CCc2ccccc2C1=O | – | 3 nM | 33 | – | 26 nM | – | – | – | – | – | – | – | – | –
5 | Cc1c(NC(=O)c2ccc(F)cn2)cccc1-c1ccc(C(N)=O)c2[nH]c3cc(C(=O)N4CCN(C)CC4)ccc3c12 | 5 µM·h | 9 nM | 9 | 1.57 µM | – | – | – | Metabolite_Detected | Metabolite_Detected | – | – | 58.7 ×10⁻⁶ cm/s | – | –
6 | Cc1c(NC(=O)c2ccc(F)cc2)cccc1-c1ccc(C(N)=O)c2[nH]c3cc(C(=O)N4CCN(C)CC4)ccc3c12 | 0.4 µM·h | 5 nM | 15 | 0.09 µM | – | – | – | – | – | – | – | 14.7 ×10⁻⁶ cm/s | – | –

More lines, main results first:

Row | AUC(0-t) at 24 h [1] | IC50 [2] | Ratio IC50 (Homo sapiens) | Cmax [3] | IC50 [4] | Stability [5] | permeability [6] | Drug metabolism [7] | Drug metabolism [8] | Drug metabolism [9] | Drug metabolism [11] | Papp [6] | SMILES | Activity (Mus musculus) | Activity [10]
7 | 63 µM·h | 2 nM | 88 | 6.85 µM | 34 nM | – | – | – | – | – | – | – | Cc1c(-c2ccc(C(N)=O)c3[nH]c4cc(C(C)(C)O)ccc4c23)cccc1-n1cnc2c(F)cccc2c1=O | – | –
8 | 14 µM·h | 3 nM | 146 | 4.65 µM | 22 nM | – | – | – | – | – | – | – | Cc1c(-c2ccc(C(N)=O)c3[nH]c4cc(CO)ccc4c23)cccc1-n1cnc2ccccc2c1=O | – | –
9 | – | 5 nM | 25 | – | 154 nM | – | – | – | – | – | – | – | Cc1c(-c2ccc(C(N)=O)c3[nH]c4cc(C(C)(C)O)ccc4c23)cccc1N1Cc2ccccc2C1=O | – | –
10 | 41 µM·h | 2 nM | 48 | 4.41 µM | 48 nM | Stable | – | – | – | – | – | – | Cc1c(-c2ccc(C(N)=O)c3[nH]c4cc(C(C)(C)O)ccc4c23)cccc1N1Cc2ccc(F)cc2C1=O | inactive | –
11 | 120 µM·h | 2 nM | 89 | 8.06 µM | 24 nM | – | – | – | – | – | – | – | Cc1c(-c2ccc(C(N)=O)c3[nH]c4cc(C(C)(C)O)ccc4c23)cccc1-n1cnc2cc(F)ccc2c1=O | – | –
12 | 19 µM·h | – | – | 2.1 µM | – | – | – | – | – | – | – | – | CC(C)(O)c1ccc2c(c1)[nH]c1c(C(N)=O)ccc(-c3cccc(-n4cnc5ccccc5c4=O)c3F)c12 | – | –
13 | 0.3 µM·h | 5 nM | 14 | 0.178 µM | 238 nM | – | – | – | – | – | – | – | Cc1c(-c2ccc(C(N)=O)c3[nH]c4cc(C(=O)N5CCN(C)CC5)ccc4c23)cccc1N1Cc2ccccc2C1=O | – | –
14 | 113 µM·h | 7 nM | 52 | 9.77 µM | 40 nM | – | – | – | – | – | – | – | Cc1c(-c2ccc(C(N)=O)c3[nH]c4cc(C(C)(C)O)ccc4c23)cccc1-n1cnc2ccc(F)cc2c1=O | – | –
